# Calls of active or inactive are those of the source. The rule behind the calls is not given here.
# How the values were obtained:
# Assay type in all cases: functional, organism-based
# Cercopithecidae [1] = test: Induction of yawning and scratching was determined in Baboons at a dose 5.0 mg/kg; present; set-up: dose 5 mg/kg
# In short: (§1)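 Male or female baboons were given a single injection, with two animals per dose level. The same animals received the solvent alone 1 week later. Behaviour was scored by observation, including yawning, body scratching, motor activity, ptosis, posture and responsiveness.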
# Cercopithecidae [2] = test: Induction of yawning and scratching was determined in Baboons at a dose 10.0 mg/kg; present; set-up: dose 10 mg/kg; in short: as §1
# Cercopithecidae [3] = test: Psychotropic effects in Baboons at a dose 10.0 mg/kg; - = no change; set-up: dose 10 mg/kg; in short: as §1
# Cercopithecidae [4] = test: Psychotropic effects in Baboons at a dose 5.0 mg/kg; - = no change; set-up: dose 5 mg/kg; in short: as §1
# Cercopithecidae [5] = test: Psychotropic effects in Baboons at a dose 2.0 mg/kg; - = no change; set-up: dose 2 mg/kg; in short: as §1
# Cercopithecidae [6] = test: Induction of yawning and scratching was determined in Baboons at a dose 2.0 mg/kg; present; set-up: dose 2 mg/kg; in short: as §1
# Cercopithecidae [7] = test: Psychotropic effects in Baboons at a dose 0.05 mg/kg; + = drowsiness, decreased motor activity, occasional partial ptosis, occasional head drop; set-up: dose 0.05 mg/kg; in short: as §1
# Cercopithecidae [8] = test: Induction of yawning and scratching was determined in Baboons at a dose 0.1 mg/kg; absent; set-up: dose 0.1 mg/kg; in short: as §1
# Cercopithecidae [9] = test: Induction of yawning and scratching was determined in Baboons at a dose 0.5 mg/kg; absent; set-up: dose 0.5 mg/kg; in short: as §1
# Cercopithecidae [10] = test: Induction of yawning and scratching was determined in Baboons at a dose 0.05 mg/kg; absent; set-up: dose 0.05 mg/kg; in short: as §1
# Cercopithecidae [11] = test: Psychotropic effects in baboons at a dose 0.5 mg/kg; +++ = severe stupor and ataxia, full ptosis, immobility, crouched posture lasting for more than 3 h, and absence of reaction to external stimuli; set-up: dose 0.5 mg/kg; in short: as §1
# Cercopithecidae [12] = test: Psychotropic effects in Baboons at a dose 0.1 mg/kg; ++ = stupor, ataxia, suppression of motor activity, full ptosis, typical crouched posture (thinker position) kept for up to 3 h; set-up: dose 0.1 mg/kg; in short: as §1
# Cercopithecidae [13] = test: Psychotropic effects in baboons at a dose 10.0 mg/kg; +/- = tranquility; set-up: dose 10 mg/kg; in short: as §1
# Cercopithecidae [14] = test: Psychotropic effects in Baboons at a dose 4.0 mg/kg; - = no change; set-up: dose 4 mg/kg; in short: as §1
# Cercopithecidae [15] = test: Induction of yawning and scratching was determined in Baboons at a dose 4.0 mg/kg; absent; set-up: dose 4 mg/kg; in short: as §1
# Cercopithecidae [16] = test: Induction of yawning and scratching was determined in Baboons at a dose 2.0 mg/kg; absent; set-up: dose 2 mg/kg; in short: as §1
# Cercopithecidae [17] = test: Psychotropic effects in Baboons at a dose 5.0 mg/kg; +/- = tranquility; set-up: dose 5 mg/kg; in short: as §1
# Cercopithecidae [18] = test: Psychotropic effects in baboons at a dose 10.0 mg/kg;+/- = tranquility; set-up: dose 10 mg/kg; in short: as §1
# Cercopithecidae [19] = test: Induction of yawning and scratching was determined in Baboons at a dose 5.0 mg/kg; absent; set-up: dose 5 mg/kg; in short: as §1
# Cercopithecidae [20] = test: Induction of yawning and scratching was determined in Baboons at a dose 10.0 mg/kg; absent; set-up: dose 10 mg/kg; in short: as §1
# Cercopithecidae [21] = test: Induction of yawning and scratching was determined in Baboons at a dose 1.0 mg/kg; absent; set-up: dose 1 mg/kg; in short: as §1
# Cercopithecidae [22] = test: Psychotropic effects in Baboons at a dose 1.0 mg/kg; - = no change; set-up: dose 1 mg/kg; in short: as §1
# Cercopithecidae [23] = test: Psychotropic effects in Baboons at a dose 2.0 mg/kg; + = drowsiness, decreased motor activity, occasional partial ptosis, occasional head drop; set-up: dose 2 mg/kg; in short: as §1
# Cercopithecidae [24] = test: Psychotropic effects in Baboons at a dose 0.1 mg/kg; +/- = tranquility; set-up: dose 0.1 mg/kg; in short: as §1
# Cercopithecidae [25] = test: Psychotropic effects in Baboons at a dose 0.5 mg/kg; ++ = stupor, ataxia, suppression of motor activity, full ptosis, typical crouched posture (thinker position) kept for up to 3 h; set-up: dose 0.5 mg/kg; in short: as §1
# Cercopithecidae [26] = test: Psychotropic effects in Baboons at a dose 1.0 mg/kg; +++ = severe stupor and ataxia, full ptosis, immobility, crouched posture lasting for more than 3 h, and absence of reaction to external stimuli; set-up: dose 1 mg/kg; in short: as §1
smiles,measurement,setting,value
CCCCCc1cc(O)c2c(c1)OC(C)(C)[C@@H]1CC[C@H](CN(C)C)CC21 (stereo partly drawn),Activity,Cercopithecidae [1],present
same,Activity,Cercopithecidae [2],present
same,Activity,Cercopithecidae [3],inactive
same,Activity,Cercopithecidae [4],inactive
same,Activity,Cercopithecidae [5],inactive
same,Activity,Cercopithecidae [6],present
CCCCCc1cc(O)c2c(c1)OC(C)(C)[C@@H]1CC=C(C)C[C@@H]21,Activity,Cercopithecidae [7],Weak activity
same,Activity,Cercopithecidae [8],inactive
same,Activity,Cercopithecidae [9],inactive
same,Activity,Cercopithecidae [10],inactive
same,Activity,Cercopithecidae [11],Active
same,Activity,Cercopithecidae [12],Active
CCCCCc1cc(O)c2c(c1)OC(C)(C)[C@@H]1CC[C@H](CNC)CC21 (stereo partly drawn),Activity,Cercopithecidae [1],present
same,Activity,Cercopithecidae [2],present
same,Activity,Cercopithecidae [4],inactive
same,Activity,Cercopithecidae [13],+/-
same,Activity,Cercopithecidae [5],inactive
same,Activity,Cercopithecidae [6],present
CCCCCc1cc(O)c2c(c1)OC(C)(C)[C@@H]1CCC(CN(C)C)CC21 (stereo partly drawn),Activity,Cercopithecidae [14],inactive
same,Activity,Cercopithecidae [15],inactive
same,Activity,Cercopithecidae [16],inactive
same,Activity,Cercopithecidae [5],inactive
CCCCCc1cc(O)c2c(c1)OC(C)(C)[C@@H]1CCC(CNC)CC21 (stereo partly drawn),Activity,Cercopithecidae [17],+/-
same,Activity,Cercopithecidae [18],+/-
same,Activity,Cercopithecidae [19],inactive
same,Activity,Cercopithecidae [20],inactive
same,Activity,Cercopithecidae [16],inactive
same,Activity,Cercopithecidae [5],inactive
CCCCCc1cc(O)c2c(c1)OC(C)(C)[C@@H]1CC[C@H](C)CC21 (stereo partly drawn),Activity,Cercopithecidae [21],inactive
same,Activity,Cercopithecidae [22],inactive
same,Activity,Cercopithecidae [23],"drowsiness, decreased motor activity, occasional partial ptosis, occasional head drop"
same,Activity,Cercopithecidae [16],inactive
CCCCCc1cc(O)c2c(c1)OC(C)(C)[C@@H]1CC[C@@H](C)CC21 (stereo partly drawn),Activity,Cercopithecidae [21],inactive
same,Activity,Cercopithecidae [24],+/-
same,Activity,Cercopithecidae [8],inactive
same,Activity,Cercopithecidae [9],inactive
same,Activity,Cercopithecidae [25],"severe stupor and ataxia, full ptosis, immobility, crouched posture lasting for more than 3 h, and absence of reaction to external stimuli"
same,Activity,Cercopithecidae [26],"severe stupor and ataxia, full ptosis, immobility, crouched posture lasting for more than 3 h, and absence of reaction to external stimuli"
